Assay results: ChEMBL document CHEMBL4715734, “Discovery of the Potent and Selective M1 PAM-Agonist N-[(3R,4S)-3-Hydroxytetrahydro-2H-pyran-4-yl]-5-methyl-4-[4-(1,3-thiazol-4-yl)benzyl]pyridine-2-carboxamide (PF-06767832): Evaluation of Efficacy and Cholinergic Side Effects” (J Med Chem, 2016); call rule not given here

Legend:
[1] = Toxicity in dog assessed as side-to-side head movements at 45 mg/kg, po using spray-dried dispersion formulation measured after 45 mins; type: organism-based, Canis lupus familiaris; conditions: in vivo, 0.75 h
[2] = target: T1, Muscarinic acetylcholine receptor M1 (Homo sapiens, UniProt P11229); assay: Partial agonist activity at muscarinic M1 receptor (unknown origin) assessed as recruitment of beta-arrestin by Path Hunter assay; type: cell-based, CHO
T1 sequence (P11229 whole entry): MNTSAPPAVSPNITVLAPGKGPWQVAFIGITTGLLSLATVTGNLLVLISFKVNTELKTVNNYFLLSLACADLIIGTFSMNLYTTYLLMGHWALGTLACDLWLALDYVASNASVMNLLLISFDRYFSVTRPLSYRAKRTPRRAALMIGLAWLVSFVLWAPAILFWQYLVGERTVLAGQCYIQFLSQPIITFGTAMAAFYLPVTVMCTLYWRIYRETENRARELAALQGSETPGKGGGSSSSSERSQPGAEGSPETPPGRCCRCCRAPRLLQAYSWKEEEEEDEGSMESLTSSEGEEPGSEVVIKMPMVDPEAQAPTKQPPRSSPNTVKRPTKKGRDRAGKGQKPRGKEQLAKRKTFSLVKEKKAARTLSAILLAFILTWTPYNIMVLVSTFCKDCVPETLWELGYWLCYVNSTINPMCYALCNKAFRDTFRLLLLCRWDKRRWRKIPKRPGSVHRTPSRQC

[3] = Unbound plasma concentration in […] in Sprague-Dawley rat model at 1 mg/kg, sc measured after 1.67 hrs; type: ADME, organism-based; conditions: in vivo
In short: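 Randomly selected animals (N=2/dose) at the end of the rat PPI study, T = 1.67 h. Dosed subcutaneously as a suspension in 0.5% methylcellulose in water. Plasma and brain concentrations were averaged.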

[4] = target: T2, Muscarinic acetylcholine receptor M4 (Homo sapiens, UniProt P08173); assay: Agonist activity at human recombinant muscarinic M4 receptor stably expressed in HEK cells assessed as increase in cAMP accumulation up to 10 uM measured after 10 mins by GloSensor cAMP Assay; type: cell-based
T2 sequence (P08173 whole entry): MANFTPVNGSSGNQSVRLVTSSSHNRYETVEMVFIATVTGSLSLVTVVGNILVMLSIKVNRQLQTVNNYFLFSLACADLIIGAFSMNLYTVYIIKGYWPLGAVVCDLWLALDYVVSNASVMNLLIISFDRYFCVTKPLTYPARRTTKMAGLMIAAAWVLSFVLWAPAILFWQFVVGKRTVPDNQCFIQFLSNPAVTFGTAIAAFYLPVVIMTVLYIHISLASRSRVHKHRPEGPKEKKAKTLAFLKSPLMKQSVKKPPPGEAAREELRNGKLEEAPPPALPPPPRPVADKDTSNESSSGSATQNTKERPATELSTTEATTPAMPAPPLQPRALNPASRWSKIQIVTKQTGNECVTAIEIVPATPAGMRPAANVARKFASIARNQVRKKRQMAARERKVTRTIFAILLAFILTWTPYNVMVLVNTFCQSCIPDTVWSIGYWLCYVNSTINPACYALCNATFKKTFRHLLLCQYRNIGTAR

[5] = Toxicity in dog assessed as emesis at 15 mg/kg, po using spray-dried dispersion formulation; type: organism-based, Canis lupus familiaris; conditions: in vivo
In short: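 Dogs received single escalating oral doses as a spray-dried dispersion (10% drug loading with HPMCAS-M). The dispersion was suspended in 0.5 wt% methylcellulose/0.5 wt% HPMCAS in 20 mM tris buffer, pH 7.4. One dog per sex per dose was used, and clinical signs were recorded.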

[6] = Toxicity in rat at 3 mg/kg, po administered for 14 days; type: organism-based; conditions: in vivo, 336 h, time 14 day
In short: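 Two-week repeat-dose toxicity study in rats. Oral dosing in 0.5% methylcellulose at 3, 10, 30 (males)/15 (females) mg/kg, N=4/sex/dose. Food intake, body weight gain and histopathology were assessed.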

[7] = Fraction unbound in Wistar Han rat plasma; type: ADME
[8] = In vivo positive allosteric modulation of muscarinic M1 receptor in CD1 mouse assessed as increase in ACh-induced IP-1 levels in […] tissue at 10 mg/kg, sc measured after 2 hrs by HTRF assay relative to baseline; type: functional
In short: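 Given sc as a solution in 5/15/80 DMSO/Solutol/water. Striatal IP1 was read 2 h after dosing and expressed as fold increase over baseline. Compound levels were measured in striatal tissue at 2 h (N=5/dose). Each animal's fold increase was plotted against its unbound brain concentration.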

[9] = fAUC (0 to 24 hrs) in dog at 15 mg/kg, po using spray-dried dispersion formulation; type: ADME, organism-based, Canis lupus familiaris; conditions: in vivo
[10] = Unbound brain concentration in CD-1 mouse at 1 mg/kg, sc measured after 2 hrs by LC-MS/MS analysis; type: ADME, organism-based; conditions: in vivo
[11] = Partial agonist activity at muscarinic M2/M3 receptor in Hartley guinea pig ileum assessed as stimulation of contraction relative to carbachol; type: tissue-based, Cavia porcellus
In short: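 Agonist mode used a guinea pig ileum tissue bath with the compound applied alone. Concentration–response curves were run with or without the non-selective muscarinic antagonist atropine. Contraction was expressed relative to the maximal carbachol response.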

[12] = Unbound plasma concentration in amphetamine-induced C57BL/6J mouse model of hyperlocomotion at 0.32 mg/kg, sc measured after 1 hr; type: ADME, organism-based; conditions: in vivo
In short: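 Satellite PK animals from the mouse aLMA study, N=2/dose. Dosed subcutaneously with a solution in 5/15/80 DMSO/Solutol/water. Plasma and brain were sampled at T = 1 h.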

[13] = Ratio of fAUC in brain to plasma of scopolamine-induced Wistar rat model at 0.1 mg/kg, po measured after 1 hr; type: ADME, organism-based; conditions: brain and plasma, read-out: Ratio AUC
[14] = fCmax in dog at 5 mg/kg, po using spray-dried dispersion formulation; type: ADME, organism-based, Canis lupus familiaris; conditions: in vivo
[15] = fCmax in rat at 15 mg/kg, po administered for 14 days; type: ADME, organism-based; conditions: in vivo, 336 h, time 14 day
In short: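 2-week repeat oral dosing in rats, 0.5% methylcellulose formulation; N=4/sex/dose; doses 3, 10, 30 (males)/15 (females) mg/kg; unbound exposures reported per dose and sex.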

[16] = Unbound brain concentration in CD-1 mouse at 3.2 mg/kg, sc measured after 2 hrs by LC-MS/MS analysis; type: ADME, organism-based; conditions: in vivo
[17] = Half-life in rat at 0.5 mg/kg, po or 1 mg/kg, iv; type: ADME, organism-based; conditions: in vivo
[18] = fCmax in dog at 3 mg/kg, po using spray-dried dispersion formulation; type: ADME, organism-based, Canis lupus familiaris; conditions: in vivo

EC50 [2]: 3.9 µM | Cp(f) [3]: 45.6 nM | Activity [4]: Not Active | Fu [7]: 4.3% | fAUC [9]: 7.765 µM·h | Drug uptake(free) [10]: 14.3 nM | Emax [11]: 77% | Cp(f) [12]: 23.4 nM | Kp uu at 1 h [13]: 0.34 | fCmax [14]: 659 nM | fCmax [15]: 708 nM | Drug uptake(free) [16]: 52.8 nM | half-life [17]: 5.58 h | fCmax [18]: 568 nM
Structure (SMILES): Cc1cnc(C(=O)N[C@H]2CCOC[C@@H]2O)cc1Cc1ccc(-c2cscn2)cc1
Activity [1]: Toxic | Activity [5]: Toxic | Activity [6]: Non-Toxic | fold change (FC) [8]: 42
